pIC50: −log10 of the molar value. Calls of active or inactive are those of the source. The calls are words filed in the database; no cut-off is given here.
Assays:
[1] = biological target: T1, Cytochrome P450 11B2, mitochondrial (Homo sapiens, UniProt P19099); test: Inhibition of human CYP11B2 expressed in V79 cells incubated for 1 hr before 11-deoxycorticosterone substrate addition by HTRF-based assay; assay type: cell-based
T1 sequence (P19099 whole entry): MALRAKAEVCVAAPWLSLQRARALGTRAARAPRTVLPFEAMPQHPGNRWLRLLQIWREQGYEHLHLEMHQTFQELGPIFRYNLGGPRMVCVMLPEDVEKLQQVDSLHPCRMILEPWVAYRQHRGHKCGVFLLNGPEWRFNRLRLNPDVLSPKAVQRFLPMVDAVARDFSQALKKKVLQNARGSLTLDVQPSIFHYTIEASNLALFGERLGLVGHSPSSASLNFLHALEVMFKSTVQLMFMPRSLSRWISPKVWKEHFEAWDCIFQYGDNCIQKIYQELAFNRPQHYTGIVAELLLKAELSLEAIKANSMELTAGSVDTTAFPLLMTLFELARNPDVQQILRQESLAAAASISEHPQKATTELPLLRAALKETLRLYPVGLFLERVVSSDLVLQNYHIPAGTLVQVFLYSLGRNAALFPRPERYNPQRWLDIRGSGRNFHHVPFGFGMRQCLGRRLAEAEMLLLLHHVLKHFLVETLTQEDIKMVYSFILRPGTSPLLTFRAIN
Procedure, shortened: (§1)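 Human CYP11B2 and CYP11B1 inhibition was tested in cell-based assays. Selectivity was taken as the hCYP11B1 IC50 divided by the hCYP11B2 IC50.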

[2] = biological target: T2, Cytochrome P450 11B1, mitochondrial (Homo sapiens, UniProt P15538); test: Inhibition of human CYP11B1 expressed in V79 cells incubated for 1 hr before 11-deoxycortisol substrate addition by HTRF-based assay; assay type: cell-based; procedure, shortened: as §1
T2 sequence (P15538 whole entry): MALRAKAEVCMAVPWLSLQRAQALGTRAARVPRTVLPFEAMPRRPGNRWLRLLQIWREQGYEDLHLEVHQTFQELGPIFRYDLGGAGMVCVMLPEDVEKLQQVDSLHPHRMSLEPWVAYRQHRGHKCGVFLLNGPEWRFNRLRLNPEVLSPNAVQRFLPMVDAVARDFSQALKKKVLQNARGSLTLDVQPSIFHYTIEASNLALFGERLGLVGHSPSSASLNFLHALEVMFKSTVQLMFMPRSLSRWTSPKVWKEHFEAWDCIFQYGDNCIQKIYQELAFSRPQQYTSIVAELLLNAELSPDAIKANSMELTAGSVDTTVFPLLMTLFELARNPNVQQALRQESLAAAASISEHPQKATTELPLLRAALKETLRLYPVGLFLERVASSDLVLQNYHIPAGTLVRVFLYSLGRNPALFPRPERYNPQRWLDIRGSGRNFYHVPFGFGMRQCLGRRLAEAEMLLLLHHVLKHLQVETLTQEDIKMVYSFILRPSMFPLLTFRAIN

Homo sapiens = species: Homo sapiens; test: Selectivity index, ratio of IC50 for human CYP11B1 to IC50 for human CYP11B2; procedure, shortened: as §1
Rattus norvegicus = test: Dose normalized AUC in Sprague-Dawley rat at 2 mg/kg, po or 1 mg/kg, iv by LC-MS/MS method; assay type: ADME, organism-based; conditions: in vivo
Procedure, shortened: (§2)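 In the rat pharmacokinetic study, AUC was normalized for dose (μM·h·kg/mg), plasma clearance was expressed in mL/min/kg, and oral bioavailability was calculated.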

[3] = Oral bioavailability in Sprague-Dawley rat at 2 mg/kg by LC-MS/MS method; assay type: ADME, organism-based; conditions: in vivo; procedure, shortened: as §2
[4] = Intrinsic clearance in rat liver microsomes at […] incubated for 10 mins before NADPH addition by LC/MS method; assay type: ADME; conditions: read-out: CLH
[5] = Fraction unbound in rat plasma at […] incubated for 4 hrs by equilibrium dialysis and LC/MS method; assay type: ADME, cell-free
[6] = Plasma clearance in Sprague-Dawley rat at 2 mg/kg, po or 1 mg/kg, iv by LC-MS/MS method; assay type: ADME, organism-based; procedure, shortened: as §2
[7] = biological target: T3, Cytochrome P450 11B2, mitochondrial (Rattus norvegicus, UniProt P30099); test: Inhibition of rat CYP11B2 expressed in V79 cells incubated for 1 hr before 11-deoxycorticosterone substrate addition by HTRF-based assay; assay type: cell-based; conditions: v79, 1 h
T3 sequence (P30099 whole entry): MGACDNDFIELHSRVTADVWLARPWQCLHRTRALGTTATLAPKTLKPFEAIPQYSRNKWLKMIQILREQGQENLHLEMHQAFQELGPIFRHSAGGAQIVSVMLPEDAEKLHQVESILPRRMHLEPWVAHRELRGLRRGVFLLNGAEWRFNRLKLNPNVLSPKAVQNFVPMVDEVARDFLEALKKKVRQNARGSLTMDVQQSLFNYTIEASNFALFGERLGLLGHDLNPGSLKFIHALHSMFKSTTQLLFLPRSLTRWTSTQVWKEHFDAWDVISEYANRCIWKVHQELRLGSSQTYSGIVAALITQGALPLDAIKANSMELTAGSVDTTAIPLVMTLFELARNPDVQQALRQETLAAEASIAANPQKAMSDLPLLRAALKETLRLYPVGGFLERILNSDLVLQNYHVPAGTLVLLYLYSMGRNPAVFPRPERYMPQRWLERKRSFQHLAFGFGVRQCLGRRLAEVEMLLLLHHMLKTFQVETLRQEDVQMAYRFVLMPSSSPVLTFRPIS

V79 = test: Inhibition of rhesus monkey CYP11B2 expressed in V79 cells incubated for 1 hr before 11-deoxycorticosterone substrate addition by HTRF-based assay; assay type: cell-based; conditions: Macaca mulatta

Compound: CS(=O)(=O)c1ccc2c(c1)nc(-c1cccnc1)n2C1CC1
- pIC50 [1]: < 6.00
- pIC50 [2]: < 5.00

Compound: COc1c(C)cncc1-c1nc2cc(F)c(F)cc2n1C1CC1
- Ratio IC50 (Homo sapiens): 709
- pIC50 [1]: 9.22
- pIC50 [2]: 6.36

Compound: N#Cc1cc2c(cc1F)nc(-c1cncc(F)c1)n2C1CC1
- Ratio IC50 (Homo sapiens): 225
- pIC50 [1]: 9.00
- pIC50 [2]: 6.65

Compound: Cn1c(-c2cccnc2)nc2ccc(F)cc21
- AUC/dose (Rattus norvegicus): 0.56 µM·kg·h/mg
- bioavailability [3]: 37%
- Ratio IC50 (Homo sapiens): 56
- CLint scaled [4]: 1.8 L/h/kg
- pIC50 [1]: 7.92
- fraction unbound at 4 h [5]: 0.25
- pIC50 [2]: 6.17
- clearance [6]: 3.54 L/h/kg

Compound: FC(F)(F)c1ccc2nc(-c3cccnc3)n(C3CC3)c2c1
- Ratio IC50 (Homo sapiens): 7
- pIC50 [1]: 6.60
- pIC50 [2]: 5.74

Compound: N#Cc1cc2c(cc1F)nc(-c1cccnc1)n2C1CC1
- Ratio IC50 (Homo sapiens): 195
- pIC50 [1]: 9.22
- pIC50 [2]: 6.93

Compound: FC(F)(F)c1ccc2c(c1)nc(-c1cccnc1)n2C1CC1 [MSD-CYP11B2-Negative-control]
- pIC50 [1]: < 5.00
- pIC50 [2]: < 5.00

Compound: c1cncc(-c2nc3ccccc3n2C2CC2)c1
- Ratio IC50 (Homo sapiens): > 170
- pIC50 [1]: 7.31
- pIC50 [2]: < 5.08

Compound: Fc1ccc2nc(-c3cccnc3)n(C3CCC3)c2c1
- pIC50 [1]: < 5.30
- pIC50 [2]: < 5.00

Compound: COc1ccc2nc(-c3cccnc3)n(C3CC3)c2c1
- Ratio IC50 (Homo sapiens): 83
- pIC50 [1]: 7.62
- pIC50 [2]: 5.70

Compound: Fc1ccc2c(c1)nc(-c1cccnc1)n2C1CC1
- Ratio IC50 (Homo sapiens): 142

Compound: CC(C)(C)n1c(-c2cccnc2)nc2ccc(F)cc21
- pIC50 [1]: < 5.30
- pIC50 [2]: < 5.00

Compound: Fc1ccc2nc(-c3cccnc3)n(C3CC3)c2c1
- AUC/dose (Rattus norvegicus): 1.82 µM·kg·h/mg
- bioavailability [3]: 77%
- Ratio IC50 (Homo sapiens): 100
- CLint scaled [4]: 1.68 L/h/kg
- pIC50 [1]: 8.40
- fraction unbound at 4 h [5]: 0.15
- pIC50 [2]: 6.40
- clearance [6]: 1.68 L/h/kg

Compound: Fc1ccc2nc(-c3cccnc3)[nH]c2c1
- Ratio IC50 (Homo sapiens): < 1
- pIC50 [1]: < 5.00
- pIC50 [2]: 5.70

Compound: CC(C)n1c(-c2cccnc2)nc2ccc(F)cc21
- Ratio IC50 (Homo sapiens): 28
- pIC50 [1]: 6.86
- pIC50 [2]: 5.41

Compound: Cc1ccncc1-c1nc2cc(F)c(F)cc2n1C1CC1
- Ratio IC50 (Homo sapiens): 71
- pIC50 [1]: 7.99
- pIC50 [2]: 6.14

Compound: COc1ccc2c(c1)nc(-c1cccnc1)n2C1CC1
- pIC50 [1]: < 6.00
- pIC50 [2]: < 5.00

Compound: N#Cc1cncc(-c2nc3cc(F)c(F)cc3n2C2CC2)c1
- Ratio IC50 (Homo sapiens): 70
- pIC50 [1]: 7.65
- pIC50 [2]: 5.81

Compound: Fc1cc2nc(-c3cnccc3C(F)(F)F)n(C3CC3)c2cc1F
- Ratio IC50 (Homo sapiens): 98
- pIC50 [1]: 8.09
- pIC50 [2]: 6.10

Compound: N#Cc1ccc2nc(-c3cccnc3)n(C3CC3)c2c1
- Ratio IC50 (Homo sapiens): 309
- pIC50 [1]: 8.92

Compound: Fc1ccc2nc(-c3cccnc3)n(Cc3ccccc3)c2c1
- Ratio IC50 (Homo sapiens): > 14
- pIC50 [1]: 6.22
- pIC50 [2]: < 5.08

Compound: N#Cc1ccc2c(c1)nc(-c1cccnc1)n2C1CC1
- Ratio IC50 (Homo sapiens): > 6
- pIC50 [1]: 5.75
- pIC50 [2]: < 5.00

Compound: Fc1ccc2nc(-c3cccnc3)n(CC(F)(F)F)c2c1
- Ratio IC50 (Homo sapiens): > 15
- pIC50 [1]: 6.25
- pIC50 [2]: < 5.08

Compound: CCn1c(-c2cccnc2)nc2ccc(F)cc21
- Ratio IC50 (Homo sapiens): 60
- pIC50 [1]: 7.46
- pIC50 [2]: 5.68

Compound: Fc1cncc(-c2nc3cc(F)c(Cl)cc3n2C2CC2)c1
- Ratio IC50 (Homo sapiens): 296
- pIC50 [1]: 9.10
- pIC50 [2]: 6.60

Compound: Fc1cc2nc(-c3cccnc3)n(C3CC3)c2cc1Cl
- Ratio IC50 (Homo sapiens): 835
- pIC50 [1]: 9.40
- pIC50 [2]: 6.48

Compound: COc1cncc(-c2nc3cc(F)c(F)cc3n2C2CC2)c1
- Ratio IC50 (Homo sapiens): 606
- pIC50 [1]: 9.40
- pIC50 [2]: 6.60

Compound: Fc1cccc2nc(-c3cccnc3)n(C3CC3)c12
- Ratio IC50 (Homo sapiens): > 93
- pIC50 [1]: 6.97
- pIC50 [2]: < 5.00

Compound: CC1(n2c(-c3cccnc3)nc3ccc(F)cc32)CC1
- AUC/dose (Rattus norvegicus): 0.2 µM·kg·h/mg
- bioavailability [3]: 32%
- Ratio IC50 (Homo sapiens): 179
- CLint scaled [4]: 4.92 L/h/kg
- pIC50 [1]: 7.80
- fraction unbound at 4 h [5]: 0.19
- pIC50 [2]: 5.54
- clearance [6]: 7.86 L/h/kg

Compound: Fc1cc2nc(-c3cccnc3)n(C3CC3)c2cc1F
- AUC/dose (Rattus norvegicus): 1.32 µM·kg·h/mg
- bioavailability [3]: 92%
- Ratio IC50 (Homo sapiens): 176
- CLint scaled [4]: < 1.2 L/h/kg
- pIC50 [1]: 8.68
- fraction unbound at 4 h [5]: 0.15
- pIC50 [2]: 6.43
- inhibition (INH) [7]: Not Active
- inhibition (V79): Active
- clearance [6]: 2.58 L/h/kg

Compound: Fc1cccc2c1nc(-c1cccnc1)n2C1CC1
- Ratio IC50 (Homo sapiens): > 38
- pIC50 [1]: 6.66
- pIC50 [2]: < 5.08

Compound: Clc1ccc2nc(-c3cccnc3)n(C3CC3)c2c1
- Ratio IC50 (Homo sapiens): 215
- pIC50 [1]: 8.66
- pIC50 [2]: 6.32

Compound: Cc1cncc(-c2nc3cc(F)c(F)cc3n2C2CC2)c1C
- Ratio IC50 (Homo sapiens): 74
- pIC50 [1]: 9.70
- pIC50 [2]: 7.75
